Reference: ChEMBL document CHEMBL1944590, “Synthesis of 3-phenylsulfonylmethyl cyclohexylaminobenzamide-derived antagonists of CC chemokine receptor 2 (CCR2)” (Bioorg Med Chem Lett, 2012)
Activity calls are given as the source filed them. No cut-off for these calls is given here.

How the values were obtained:
[1] = biological target: T1, C-C chemokine receptor type 2 (Homo sapiens, UniProt P41597); assay: Displacement of [125I]MCP-1 from CCR2 in human PMBC
Target sequence in this assay (P41597 whole entry): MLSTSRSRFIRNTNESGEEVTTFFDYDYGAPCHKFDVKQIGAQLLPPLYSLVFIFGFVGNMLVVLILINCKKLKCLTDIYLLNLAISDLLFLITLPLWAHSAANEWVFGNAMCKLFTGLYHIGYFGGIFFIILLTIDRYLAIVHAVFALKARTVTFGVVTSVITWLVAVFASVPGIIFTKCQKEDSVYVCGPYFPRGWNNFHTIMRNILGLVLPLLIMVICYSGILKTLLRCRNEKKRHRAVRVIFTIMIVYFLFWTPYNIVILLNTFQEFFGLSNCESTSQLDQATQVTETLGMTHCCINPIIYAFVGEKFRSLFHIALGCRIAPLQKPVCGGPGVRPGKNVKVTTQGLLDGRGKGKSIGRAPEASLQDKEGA

[2] = biological target: T1, C-C chemokine receptor type 2; assay: Displacement of [125I]MCP-1 from CCR2 in human PMBC up to 2400 nM
Method in brief: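 Competition binding against [¹²⁵I]MCP-1 using human peripheral blood mononuclear cells at room temperature. IC50 typically given as the mean of two determinations (± standard deviation).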
Target sequence in this assay (P41597 whole entry, looked up): as the sequence (P41597 whole entry) above

[3] = Metabolic stability of the compound in human liver microsomes assessed as compound remaining at 0.5 uM aftet 10 mins; format: ADME, Microsome; conditions: read-out: Stability
Method in brief: (§1)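 Test compound at 0.5 μM initial concentration incubated 10 min with human, rat or mouse liver microsomes. Stability expressed as percentage of parent compound remaining at the end of incubation.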

[4] = Metabolic stability of the compound in mouse liver microsomes assessed as compound remaining at 0.5 uM aftet 10 mins; format: ADME, Microsome; conditions: read-out: Stability; method in brief: as §1
[5] = Metabolic stability of the compound in rat liver microsomes assessed as compound remaining at 0.5 uM aftet 10 mins; format: ADME, Microsome; conditions: read-out: Stability; method in brief: as §1
[6] = biological target: T1, C-C chemokine receptor type 2; assay: Displacement of [125I]MCP-1 from CCR2 in human THP1 cells; format: cell-based, THP-1
Method in brief: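 Competition binding against [¹²⁵I]MCP-1 using THP-1 cells in place of peripheral blood mononuclear cells. IC50 typically given as the mean of two determinations.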
Target sequence in this assay (P41597 whole entry): as above

[7] = biological target: C-C chemokine receptor type 5 (Homo sapiens, UniProt P51681); assay: Displacement of [125I]MIP-1beta from CCR5
C-C chemokine receptor type 5, sequence (P51681 whole entry): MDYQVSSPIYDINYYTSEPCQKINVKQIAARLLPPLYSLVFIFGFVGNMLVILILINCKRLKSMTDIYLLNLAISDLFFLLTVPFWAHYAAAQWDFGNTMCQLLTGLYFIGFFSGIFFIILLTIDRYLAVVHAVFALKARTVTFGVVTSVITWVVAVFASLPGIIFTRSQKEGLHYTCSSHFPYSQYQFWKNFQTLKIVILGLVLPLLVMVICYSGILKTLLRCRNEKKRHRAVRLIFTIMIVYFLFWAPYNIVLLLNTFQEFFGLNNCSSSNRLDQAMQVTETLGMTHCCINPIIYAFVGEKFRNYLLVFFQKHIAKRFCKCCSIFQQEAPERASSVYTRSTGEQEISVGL

Homo sapiens = organism: Homo sapiens; assay: Selectivity ratio of IC50 for CCR5 to IC50 for human CCR2

N[C@@H]1CC[C@H](NC(=O)CNC(=O)c2cccc(C(F)(F)F)c2)C[C@H]1CS(=O)(=O)c1ccccc1
IC50 [1]: 3700 nM

CC(C)N(C)[C@H]1CC[C@@H](NC(=O)CNC(=O)c2cccc(C(F)(F)F)c2)C[C@H]1CS(=O)(=O)c1ccccc1
inhibition [2]: inactive

N[C@@H]1CC[C@H](NC(=O)CNC(=O)c2cccc(C(F)(F)F)c2)C[C@@H]1CS(=O)(=O)c1ccccc1 (racemic)
remaining at 10 min, 0.5 µM [3]: 100%
IC50 [1]: 59 nM
remaining at 10 min, 0.5 µM [4]: 96%
remaining at 10 min, 0.5 µM [5]: 57%

CC(C)N(C)[C@@H]1CC[C@H](NC(=O)CNC(=O)c2cccc(C(F)(F)F)c2)C[C@H]1CS(=O)(=O)c1ccccc1
IC50 [1]: 2900 nM

CC(C)N[C@@H]1CC[C@H](NC(=O)CNC(=O)c2cccc(C(F)(F)F)c2)[C@H](CS(=O)(=O)c2ccccc2)C1
IC50 [1]: 5.2 nM

O=C(CNC(=O)c1cccc(C(F)(F)F)c1)N[C@H]1CC[C@@H](N2CCCCC2)[C@@H](CS(=O)(=O)c2ccccc2)C1 (racemic)
IC50 [1]: 340 nM

O=C(CNC(=O)c1cccc(C(F)(F)F)c1)N[C@H]1CC[C@@H](NC2CCC2)[C@@H](CS(=O)(=O)c2ccccc2)C1 (racemic)
IC50 [1]: 34 nM

N[C@@H]1CC[C@H](NC(=O)CNC(=O)c2cccc(C(F)(F)F)c2)[C@H](CS(=O)(=O)c2ccccc2)C1 (racemic)
IC50 [1]: 37 nM

CC(C)N(C)[C@H]1CC[C@@H](NC(=O)CNC(=O)c2cccc(C(F)(F)F)c2)CC1
IC50 [1]: 72 nM

CCN[C@@H]1CC[C@H](NC(=O)CNC(=O)c2cc(C(F)(F)F)ccc2NC(=O)N2CCC2)C[C@@H]1CS(=O)(=O)c1ccccc1 (racemic)
IC50 [6]: 12 nM

CC(C)N[C@@H]1CC[C@H](NC(=O)CNC(=O)c2cc(C(F)(F)F)ccc2NC(=O)N2CCC2)C[C@@H]1CS(=O)(=O)c1ccccc1 (racemic)
IC50 [6]: 6.6 nM
IC50 [7]: 810 nM
Ratio IC50 (Homo sapiens): > 100

CCN[C@@H]1CC[C@H](NC(=O)CNC(=O)c2cccc(C(F)(F)F)c2)C[C@@H]1CS(=O)(=O)c1ccccc1 (racemic)
remaining at 10 min, 0.5 µM [3]: 24%
IC50 [1]: 27 nM
remaining at 10 min, 0.5 µM [4]: 25%
remaining at 10 min, 0.5 µM [5]: 23%

CC(C)N(C)[C@@H]1CC[C@H](NC(=O)CNC(=O)c2cc(C(F)(F)F)ccc2NC(=O)N2CCC2)C[C@@H]1CS(=O)(=O)c1ccccc1 (racemic)
IC50 [6]: 34 nM

CC(C)N(C)[C@@H]1CC[C@H](NC(=O)CNC(=O)c2cccc(C(F)(F)F)c2)C[C@@H]1CS(=O)(=O)c1ccccc1
IC50 [1]: 79 nM

CN[C@@H]1CC[C@H](NC(=O)CNC(=O)c2cccc(C(F)(F)F)c2)C[C@@H]1CS(=O)(=O)c1ccccc1 (racemic)
IC50 [1]: 180 nM

CCCN(C)[C@@H]1CC[C@H](NC(=O)CNC(=O)c2cccc(C(F)(F)F)c2)C[C@@H]1CS(=O)(=O)c1ccccc1 (racemic)
IC50 [1]: 370 nM

CC(C)N[C@@H]1CC[C@H](NC(=O)CNC(=O)c2cccc(C(F)(F)F)c2)C[C@H]1CS(=O)(=O)c1ccccc1
IC50 [1]: 310 nM

CC(C)N[C@H]1CC[C@@H](NC(=O)CNC(=O)c2cccc(C(F)(F)F)c2)CC1
IC50 [1]: 570 nM

N[C@H]1CC[C@@H](NC(=O)CNC(=O)c2cccc(C(F)(F)F)c2)CC1
IC50 [1]: 4100 nM

CCCN[C@@H]1CC[C@H](NC(=O)CNC(=O)c2cccc(C(F)(F)F)c2)C[C@@H]1CS(=O)(=O)c1ccccc1 (racemic)
remaining at 10 min, 0.5 µM [3]: 11%
IC50 [1]: 54 nM
remaining at 10 min, 0.5 µM [4]: 28%
remaining at 10 min, 0.5 µM [5]: 8%

CC(C)N[C@@H]1CC[C@H](NC(=O)CNC(=O)c2cccc(C(F)(F)F)c2)C[C@@H]1CS(=O)(=O)c1ccccc1 (racemic)
remaining at 10 min, 0.5 µM [3]: 4.4%
IC50 [1]: 12 nM
remaining at 10 min, 0.5 µM [4]: 9.6%
remaining at 10 min, 0.5 µM [5]: 0.9%

N[C@@H]1CC[C@H](NC(=O)CNC(=O)c2cc(C(F)(F)F)ccc2NC(=O)N2CCC2)C[C@@H]1CS(=O)(=O)c1ccccc1 (racemic)
remaining at 10 min, 0.5 µM [3]: 70%
IC50 [7]: 7300 nM
remaining at 10 min, 0.5 µM [4]: 87%
remaining at 10 min, 0.5 µM [5]: 71%

CN(C)[C@@H]1CC[C@H](NC(=O)CNC(=O)c2cccc(C(F)(F)F)c2)C[C@@H]1CS(=O)(=O)c1ccccc1 (racemic)
remaining at 10 min, 0.5 µM [3]: 4.4%
IC50 [1]: 130 nM
remaining at 10 min, 0.5 µM [4]: 4.3%
remaining at 10 min, 0.5 µM [5]: 3.9%

CC(C)N(C)[C@@H]1CC[C@H](NC(=O)CNC(=O)c2cccc(C(F)(F)F)c2)C[C@@H]1CS(=O)(=O)c1ccccc1 (racemic)
IC50 [6]: 89 nM
